The text below walks through data of ChEMBL document CHEMBL1144864, “Exploration of the bicyclo[3.3.1]nonane system as a template for the development of new ligands for the estrogen receptor” (Bioorg Med Chem Lett, 2003).

Experiment [1] concerns the target T1, Estrogen receptor (Homo sapiens) (UniProt P03372).
T1 sequence (whole entry): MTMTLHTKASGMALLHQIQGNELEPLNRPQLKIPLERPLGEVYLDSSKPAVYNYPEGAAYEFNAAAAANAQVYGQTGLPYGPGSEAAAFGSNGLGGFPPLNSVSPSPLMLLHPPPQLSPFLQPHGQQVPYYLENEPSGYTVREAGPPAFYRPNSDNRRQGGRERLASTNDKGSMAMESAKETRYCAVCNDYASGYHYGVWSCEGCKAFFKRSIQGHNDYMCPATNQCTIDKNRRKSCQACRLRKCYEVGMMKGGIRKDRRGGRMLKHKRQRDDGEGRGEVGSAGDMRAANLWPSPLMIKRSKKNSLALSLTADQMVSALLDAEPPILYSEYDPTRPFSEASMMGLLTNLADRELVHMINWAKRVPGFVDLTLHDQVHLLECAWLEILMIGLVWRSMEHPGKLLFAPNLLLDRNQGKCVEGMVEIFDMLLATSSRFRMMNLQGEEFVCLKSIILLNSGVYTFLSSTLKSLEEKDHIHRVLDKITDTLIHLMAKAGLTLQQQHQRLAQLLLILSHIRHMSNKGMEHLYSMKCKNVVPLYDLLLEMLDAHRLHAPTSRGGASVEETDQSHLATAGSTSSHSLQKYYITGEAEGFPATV
The experiment in a line: Affinity for estrogen receptor alpha (ER-alpha) relative to estradiol. The procedure, abridged:
(§1)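 Competitive radiometric binding assay against ER alpha or ER beta. Values are reported as relative binding affinity (RBA), expressed as a percentage of the affinity of estradiol.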

In experiment [2] the target is Estrogen receptor beta (Homo sapiens) (UniProt Q92731). The experiment in a line: Affinity for estrogen receptor beta (ER-beta) relative to estradiol. The procedure, abridged: as §1
Sequence of Estrogen receptor beta (Homo sapiens) (Q92731 whole entry): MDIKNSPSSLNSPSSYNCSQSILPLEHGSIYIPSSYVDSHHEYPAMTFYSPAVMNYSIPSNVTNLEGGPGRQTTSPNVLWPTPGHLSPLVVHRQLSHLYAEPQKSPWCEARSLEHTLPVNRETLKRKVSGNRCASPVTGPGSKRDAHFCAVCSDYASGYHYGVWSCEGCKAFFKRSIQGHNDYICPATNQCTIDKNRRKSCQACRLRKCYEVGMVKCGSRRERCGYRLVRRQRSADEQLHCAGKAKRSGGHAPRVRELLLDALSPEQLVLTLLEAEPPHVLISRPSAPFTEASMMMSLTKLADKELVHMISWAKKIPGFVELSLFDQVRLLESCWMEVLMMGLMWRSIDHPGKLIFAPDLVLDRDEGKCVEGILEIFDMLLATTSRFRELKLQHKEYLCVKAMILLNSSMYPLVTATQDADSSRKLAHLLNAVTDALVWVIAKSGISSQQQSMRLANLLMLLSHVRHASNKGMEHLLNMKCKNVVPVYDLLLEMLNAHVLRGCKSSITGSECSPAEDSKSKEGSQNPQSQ
Experiment [3] has as its target Estrogen receptor (Homo sapiens) (UniProt Q92731+P03372). The experiment can be described thus: Relative affinity for alpha and beta estrogen receptors. It is filed as protein assay.
Experiment [4] deals with T1, Estrogen receptor (Homo sapiens). The experiment in a line: Binding affinity for Estrogen receptor alpha relative to estradiol. Put shortly: as §1
Experiment [5] addresses Estrogen receptor beta (Homo sapiens) (UniProt Q92731). The experiment can be described thus: Binding affinity for Estrogen receptor beta relative to estradiol. The procedure, abridged: as §1

Sequence of Estrogen receptor (Homo sapiens) (UniProt Q92731+P03372) (Q92731 whole entry, looked up, one chain of several): as the sequence (Q92731 whole entry) above

Consider `Oc1ccc(C2C3CCCC2CCC3)cc1` (stereo not drawn), for which the relative binding affinity (RBA) in experiment [1] was found to be 0.13; in experiment [2], 1.33. Further, the Ratio in experiment [3] was found to be 10.

As to `Oc1ccc2c(c1)CC1CC2Cc2cc(O)ccc21`, the relative binding affinity (RBA) in experiment [1] was 0.22; in experiment [2] it was 0.77. The Ratio in experiment [3] stood at 3.5.

As to `O=C1c2ccc(O)cc2C2CC1c1cc(O)ccc1C2=O`, the relative binding affinity (RBA) in experiment [1] turned out to be 0.005; in experiment [2], 0.022. Also, in experiment [3], the Ratio was 4.4.

For the compound `CC(=O)Oc1ccc(C(=C2CCCCC2)c2ccc(OC(C)=O)cc2)cc1`, the relative binding affinity (RBA) in experiment [4] came out at 68; in experiment [5], 334.

In the case of `C[C@@H]1c2ccc(O)cc2C2CC1c1cc(O)ccc1[C@H]2C`, the figures for the relative binding affinity (RBA) in experiment [1] and in experiment [2] were 0.007 and 0.025, respectively. Moreover, the Ratio in experiment [3] is 3.6.

With `Oc1ccc(C2(c3ccc(O)cc3)C3CCCC2CCC3)cc1`, the relative binding affinity (RBA) in experiment [1] was determined as 0.31; in experiment [2], 0.25. In experiment [3], the Ratio came out at 0.8.

With `C[C@@H]1c2cc(O)ccc2C2CC1c1ccc(O)cc1[C@H]2C`, the relative binding affinity (RBA) in experiment [1] was 0.004; in experiment [2], 0.011. The Ratio in experiment [3] came out at 2.7.

As for `CC(=C1C2CCCC1CCC2)c1ccc(O)cc1`, the values for the relative binding affinity (RBA) in experiment [1] and in experiment [2] were 1.71 and 4.58, respectively. The Ratio in experiment [3] was found to be 2.7.

On to `Oc1ccc(C(=C2C3CCCC2CCC3)c2ccc(O)cc2)cc1`, for which the relative binding affinity (RBA) came to 513 in experiment [1] and 301 in experiment [2]. In addition, the Ratio in experiment [3] is 0.59.

Regarding `CC1(c2ccc(O)cc2)C2CCCC1CCC2` (stereo not drawn), the values for the relative binding affinity (RBA) in experiment [1] and in experiment [2] were 0.32 and 8.9, respectively. For the same compound, in experiment [3], the Ratio was 28.

On to `Oc1ccc2c(c1)C1Cc3ccc(O)cc3C(C2)C1`, for which the relative binding affinity (RBA) came out at 0.033 in experiment [1] and 0.072 in experiment [2]. The Ratio in experiment [3] worked out at 2.

With `Oc1ccc(C2=CCC3CCCC2C3)cc1` (stereo not drawn), the values for the relative binding affinity (RBA) in experiment [1] and in experiment [2] were 0.39 and 1.81, respectively. In addition, the Ratio in experiment [3] amounted to 4.6.

Turning to `O=C1c2cc(O)ccc2C2CC1c1ccc(O)cc1C2=O`, the relative binding affinity (RBA) in experiment [1] stood at 0.006; in experiment [2], 0.021. In experiment [3], the Ratio is 3.5.

Consider `Oc1ccc2c(c1)CN1CN2Cc2cc(O)ccc21`, for which the relative binding affinity (RBA) in experiment [1] and in experiment [2] was under 0.005 throughout.

For the compound `Oc1ccc(C2CCC3CC2CCC3c2ccc(O)cc2)cc1` (stereo not drawn), the relative binding affinity (RBA) was 0.44 in experiment [1] and 2.9 in experiment [2]. For the same compound, the Ratio in experiment [3] turned out to be 6.6.
